This data set can be described thus: Toxicity liver stage against HepG2, at 10uM. The following applies: human, HepG2-A16-CD81EGFP cells; read-out: INHIBITION
The format is cell-based. Also on record: test concentration 10 uM, cell line HepG2-A16-CD81EGFP. The procedure, abridged: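 Uninfected HepG2-A16-CD81EGFP cells, 3 × 10^3 per well, 1536-well, plated on prespotted compound at 10 μM final, parasite-free screening media added to match infected plates; puromycin 10 μM positive, DMSO 0.5% negative; run in parallel with 48 h PbLuc assay at 37 °C, 5% CO2; viability by CellTiter-Glo luminescence, normalized to controls.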
With `O=C(Nc1ccc(Cl)cc1C(=O)NCCN1CCOCC1)c1ccco1`, the cytotoxicity at 10 µM is -4.62%.

Regarding `Cc1cnc(-c2nc(C3CCN(Cc4ccccc4Cl)CC3)no2)cn1`, the cytotoxicity at 10 µM is -5.85%.

`Cc1csc2c(C3CCN(C(=O)Cn4cncn4)CC3)nc(C)n12`: the cytotoxicity at 10 µM is 6.28%.

On to `COc1ccc(C2CNCCN2C(=O)c2nccc3ccccc23)cc1` (centres undefined), for which the cytotoxicity at 10 µM was determined as 4.1%.

In the case of `CNC(=O)C1(c2cnccn2)CCCN1C(=O)c1cccnc1OC` (centres undefined), the cytotoxicity at 10 µM is -8.55%.

In the case of `COCC(=O)N1CCN(c2cc(C)nc(C3CCCN3C(C)=O)c2)CC1` (centres undefined), the cytotoxicity at 10 µM was determined as 1.86%.

Turning to `O=C(COc1cccc(F)c1)N1C[C@@H](O)[C@H](N2CCOCC2)C1`, the cytotoxicity at 10 µM is 6.02%.

As for `COc1cc2nc3n(c(=O)c2cc1OC)CCN(C(=O)C(C)(C)C)CC3`, the cytotoxicity at 10 µM is -13.5%.

In the case of `OC1CCN(Cc2c(-c3ccco3)[nH]c3ncccc23)CC1`, the cytotoxicity at 10 µM was -1.58%.

As to `CCc1cc(C(=O)N2CCc3nc4c(C)csc4c(=O)n3CC2)on1`, the cytotoxicity at 10 µM is -14.9%.

In the case of `CN(c1ccncn1)C1CC2(CCN(C(=O)c3cncs3)C2)C1` (centres undefined), the cytotoxicity at 10 µM is -8.13%.

Take `O=C(c1ccncc1)N1CCC(O)(Cn2ccc3ccncc32)CC1`: the cytotoxicity at 10 µM was determined as 1.93%.

As for `CC(=O)N1CCCN(Cc2ccon2)c2ccccc21`, the cytotoxicity at 10 µM was determined as 0.616%.

As for `CCN(CC)S(=O)(=O)NC(C)C(=O)N(C)C` (centres undefined), the cytotoxicity at 10 µM turned out to be 9.55%.

As for `O=C(c1ccc2[nH]cnc2c1)N1CCC(COc2ccccn2)CC1`, the cytotoxicity at 10 µM is -2.91%.

As for `CC(C)(C(=O)NCCCc1nc2ccccc2[nH]1)n1cc(Cl)cn1`, the cytotoxicity at 10 µM was determined as 4.05%.

As to `O=C1CSCN1CC(=O)N1CCCC1c1nc2ccccc2s1` (centres undefined), the cytotoxicity at 10 µM is -12.7%.

Regarding `COc1ccc(C(CC(=O)O)NC(=O)c2cc(C)on2)cc1` (centres undefined), the cytotoxicity at 10 µM stood at 5.12%.

On to `COc1cccc(S(=O)(=O)CCN2CCCC2c2ccc[nH]2)c1` (centres undefined), for which the cytotoxicity at 10 µM is -3.89%.

As for `O=C(c1ccccc1F)N1CCN(CCCn2cncn2)CC1`, the cytotoxicity at 10 µM was found to be 2.99%.

For `Cc1cc(CC(=O)NCC(O)c2ccc(OC(F)F)cc2)n[nH]1` (centres undefined), the cytotoxicity at 10 µM was -0.988%.

As for `CC1CCN(C(CNC(=O)Cn2cccn2)c2cccs2)CC1` (centres undefined), the cytotoxicity at 10 µM is -16%.

As to `Cc1nc(CN2CCC(CNC(=O)NCCC3CCC3)CC2)oc1C`, the cytotoxicity at 10 µM was -0.5%.

Regarding `CCn1cc(NC(=O)NC(CO)Cc2c[nH]c3ccccc23)cn1` (centres undefined), the cytotoxicity at 10 µM was -7.03%.

Regarding `Cn1cnc2c1CCN(CCOc1ccc3c(c1)CCC(=O)N3)C2`, the cytotoxicity at 10 µM is -4.48%.

Regarding `O=C(N1CCC(O)(C(F)(F)F)C1)C1(c2ccc(Cl)cc2)CC1` (centres undefined), the cytotoxicity at 10 µM came out at 9.64%.

For `O=C(CC(F)(F)F)N1CCc2onc(Cn3cccn3)c2C1`, the cytotoxicity at 10 µM turned out to be 0.635%.

On to `CS(=O)(=O)N[C@@H]1CCO[C@]2(CCN(C(=O)c3cnccn3)C2)C1`, for which the cytotoxicity at 10 µM stood at 1.98%.

Take `OC(CNc1ccncn1)CN1CCCCCC1` (centres undefined): the cytotoxicity at 10 µM is -0.271%.

Turning to `NC1CCCN(C(=O)c2csc(-c3ccc(C(F)(F)F)cc3)n2)CC1` (centres undefined), the cytotoxicity at 10 µM is -15.1%.

Regarding `Cc1nn(C)c(Cl)c1C1CCCN1C(=O)c1ccc2c(c1)OCO2` (centres undefined), the cytotoxicity at 10 µM is -2.9%.

Take `CC(C)(C)SCCCC(=O)N1CCC(Nc2cccnn2)CC1`: the cytotoxicity at 10 µM was -8.26%.

On to `CN1CCCc2cc(-c3cncn3CCNC3CCS(=O)(=O)C3)ccc21` (centres undefined), for which the cytotoxicity at 10 µM was -2.42%.

In the case of `Cc1ccc(C(CCNCCCN(C)C)C2CCOC(C)(C)C2)cc1` (centres undefined), the cytotoxicity at 10 µM is -3.32%.

As to `O=C(NCC1CC1)[C@H]1C[C@H]2OCC[C@H]2N(CCc2ccccc2)C1`, the cytotoxicity at 10 µM is 3.86%.

In the case of `c1cnc2c(c1)cc(C1CCOCC1)n2CCN1CCOCC1`, the cytotoxicity at 10 µM was 0.487%.

With `O=C1NC2(CCN(Cc3ccoc3)CC2)CC1c1ccncc1` (centres undefined), the cytotoxicity at 10 µM worked out at 6.05%.

With `c1cnc(N2C[C@H]3CN(CC4CCOC4)C[C@H]3C2)nc1` (some centres undefined), the cytotoxicity at 10 µM was -5.09%.

As for `Cc1ccc2c(n1)N(Cc1cccnc1)CCN(C(=O)C1CCC1)C2`, the cytotoxicity at 10 µM stood at 13.7%.

The record behind these values is ChEMBL document CHEMBL4513216, “Probing the Open Global Health Chemical Diversity Library for Multistage-Active Starting Points for Next-Generation Antimalarials” (ACS Infect Dis, 2020).
